Reference: ChEMBL document CHEMBL1140092, “New chimeric antimalarials with 4-aminoquinoline moiety linked to a tetraoxane skeleton” (J Med Chem, 2008)
Activity calls are given as the source filed them.

Experiments:
Plasmodium falciparum [1] = experiment: Antimalarial activity against chloroquine-sensitive Plasmodium falciparum D6; format: functional, organism-based
Summary of the method: (§1)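 In vitro blood-stage assay with P. falciparum clones: D6 (Sierra I/UNC isolate), W2 (Indochina I isolate) and TM91C235 (Southeast Asian isolate). Activity was expressed as IC90.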

Plasmodium falciparum [2] = experiment: Antimalarial activity against multidrug-resistant Plasmodium falciparum TM91C235; format: functional, organism-based; summary of the method: as §1
Plasmodium falciparum [3] = experiment: Antimalarial activity against chloroquine-resistant, mefloquine-susceptible Plasmodium falciparum W2; format: functional, organism-based; summary of the method: as §1
[4] = system: Mycobacterium tuberculosis; experiment: Antitubercular activity against Mycobacterium tuberculosis H37Rv at 6.26 ug/ml by alamar blue assay; format: functional
Summary of the method: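 Screened against M. tuberculosis H37Rv at TAACF by Alamar blue assay at a cutoff of 6.26 µg/mL. Active was defined as >90% inhibition.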

[5] = system: Mycobacterium tuberculosis; experiment: Antitubercular activity against Mycobacterium tuberculosis H37Rv by microplate alamar blue assay; format: functional
Summary of the method: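 M. tuberculosis H37Rv was tested at TAACF by microplate Alamar blue assay (MABA). Inhibitory activity was reported as IC90.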

[6] = Metabolic stability in mouse liver microsomes assessed as half life; format: ADME, Microsome
[7] = Toxicity in Plasmodium berghei KBG173-infected perorally dosed ICR mice (Mus musculus) assessed as maximum tolerated dose; format: organism-based; settings: in vivo, po
Summary of the method: (§2)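 Orally dosed, P. berghei KBG 173-infected ICR mice in groups of five received compound suspended in 0.5% hydroxyethylcellulose-0.1% Tween 80 once daily for three consecutive days. Doses went up to 960 mg/kg. Toxicity was judged by survival and by gross lesions at necropsy.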

Plasmodium berghei [8] = experiment: Antimalarial activity against Plasmodium berghei KBG173 infected ICR mice (Mus musculus) at 320 mg/kg/day peroral dose from days 3 to 5 post infection; format: functional; settings: route oral
Summary of the method: (§3)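 Modified Thompson test in groups of five ICR mice. Mice were inoculated ip with P. berghei KBG 173-infected erythrocytes on day 0. Compound was suspended in 0.5% hydroxyethylcellulose-0.1% Tween 80 and given orally once daily on days 3-5. Blood smears were read on days 6-31. Cure was defined as alive on day 31 with no parasites in a blood film. Necropsy followed.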

Mus musculus = experiment: Toxicity in Plasmodium berghei KBG173-infected ICR mice (Mus musculus) at 960 mg/kg, perorally for 3 days; format: organism-based; set-up: dose 960 mg/kg, route oral; settings: in vivo, po, 72 h; summary of the method: as §2
Plasmodium berghei [9] = experiment: Antimalarial activity against Plasmodium berghei KBG173 infected ICR mice (Mus musculus) assessed at 20 mg/kg/day peroral dose from days 3 to 5 post infection; format: functional; settings: route oral; summary of the method: as §3
[10] = Metabolic stability in human liver microsomes assessed as half life; format: ADME, Microsome
Plasmodium berghei [11] = experiment: Antimalarial activity against Plasmodium berghei KBG173 infected ICR mice (Mus musculus) at 20 mg/kg/day peroral dose from day 3 post infection at day 31 by modified Thompson test; format: functional, organism-based; summary of the method: as §3
Plasmodium berghei [12] = experiment: Antimalarial activity against Plasmodium berghei KBG173 infected ICR mice (Mus musculus) at 320 mg/kg/day peroral dose from day 3 post infection at day 31 by modified Thompson test; format: functional, organism-based; summary of the method: as §3
Plasmodium berghei [13] = experiment: Antimalarial activity against Plasmodium berghei KBG173 infected ICR mice (Mus musculus) assessed at 80 mg/kg/day peroral dose from days 3 to 5 post infection; format: functional; settings: route oral; summary of the method: as §3

SMILES | IC50 (Plasmodium falciparum [1]) | IC90 (Plasmodium falciparum [1]) | IC50 (Plasmodium falciparum [2]) | IC90 (Plasmodium falciparum [2]) | IC50 (Plasmodium falciparum [3]) | IC90 (Plasmodium falciparum [3]) | inhibition at 6.26 µg/mL [4] | IC90 [5] | half-life [6] | MTD [7] | Survival (Plasmodium berghei [8]) | Activity (Mus musculus) | Survival (Plasmodium berghei [9]) | half-life [10] | Activity (Plasmodium berghei [11]) | Activity (Plasmodium berghei [12]) | Survival (Plasmodium berghei [13])
C[C@@H]1CC[C@H]2[C@@H](C)C(=O)O[C@@H]3O[C@@]4(C)CC[C@@H]1[C@]32OO4 [ARTEMISININ] | 9 nM | 12.8 nM | 13 nM | 17.4 nM | 6.7 nM | 11.5 nM | – | – | – | – | – | – | – | – | – | – | –
CC(=O)O[C@H]1C[C@H]2[C@@H]([C@H](OC(C)=O)C[C@@H]3CC4(CC[C@@]32C)OOC2(CCCCC2)OO4)[C@@H]2CC[C@H]([C@H](C)CCCNCCNc3ccnc4cc(Cl)ccc34)[C@@]12C | 33.5 nM | 103 nM | 30.2 nM | 160 nM | 22.9 nM | 30.3 nM | > 90% | 330 nM | – | – | – | – | – | – | – | – | –
OC(c1cc(C(F)(F)F)nc2c(C(F)(F)F)cccc12)C1CCCCN1 (configuration not stated) [MEFLOQUINE] | 19 nM | 44.8 nM | 47.5 nM | 153 nM | 5.35 nM | 18.6 nM | – | – | – | – | – | – | – | – | – | – | –
CCN(CC)CCCC(C)Nc1ccnc2cc(Cl)ccc12 (configuration not stated) [CHLOROQUINE] | – | 15.9 nM | – | 264 nM | – | 640 nM | – | – | – | – | – | – | – | – | – | – | –
O=C(NCCNc1ccnc2cc(Cl)ccc12)C1CCC2(CC1)OOC1(CCCCC1)OO2 | 2.33 nM | 3.75 nM | 3.7 nM | 7.38 nM | 2 nM | 2.26 nM | > 90% | – | > 60 min | > 960 mg/kg | >31 days | Non-toxic | 14.2 days | > 60 min | inactive | Active | 26.2 days
Clc1ccc2c(NCCNCC3CCC4(CC3)OOC3(CCCCC3)OO4)ccnc2c1 | 9.05 nM | 18.2 nM | 9.9 nM | 18.3 nM | 5.76 nM | 12.4 nM | > 90% | < 430 nM | – | > 960 mg/kg | >31 days | Non-toxic | 15.8 days | – | inactive | Active | 26.4 days
CC(=O)O[C@H]1C[C@H]2[C@@H]([C@H](OC(C)=O)C[C@@H]3CC4(CC[C@@]32C)OOC2(CCCCC2)OO4)[C@@H]2CC[C@H]([C@H](C)CCC(=O)NCCNc3ccnc4cc(Cl)ccc34)[C@@]12C | 6.53 nM | 10.6 nM | 8.54 nM | 17.2 nM | 4.47 nM | 10.7 nM | > 90% | 400 nM | – | – | – | – | – | – | – | – | –
